≈ marks a conversion by molar mass, not a printed value.
Experiments:
Aspergillus flavus = assay: Antifungal activity against Aspergillus flavus ATCC 1030 at 200 ug/ml by agar tube dilution test; format: functional
Nakaseomyces glabratus = assay: Antifungal activity against Candida glabrata ATCC 90030 at 200 ug/ml by agar tube dilution test; format: functional
Leishmania major = assay: Antileishmanial activity against Leishmania major MHOM/PK/88/DESTO promastigotes by alamar blue assay; format: functional, organism-based
Trichophyton longifusum = assay: Antifungal activity against Trichophyton longifusum ATCC 22397 at 200 ug/ml by agar tube dilution test; format: functional
Fusarium solani = assay: Antifungal activity against Fusarium solani ATCC 11712 at 200 ug/ml by agar tube dilution test; format: functional
Candida albicans = assay: Antifungal activity against Candida albicans ATCC 2192 at 200 ug/ml by agar tube dilution test; format: functional
Microsporum canis = assay: Antifungal activity against Microsporum canis ATCC 9865 at 200 ug/ml by agar tube dilution test; format: functional
[1] = Toxicity against Artemia salina nauplii larvae; format: organism-based; details: in vivo, read-out: LD50 (the source's name)
Procedure, shortened: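 Brine shrimp lethality bioassay. LD50 was derived from the mortality data by Finney's probit analysis.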

Salmonella enterica = assay: Antibacterial activity against Salmonella typhi ATCC 10749 at 10 mg/disk by agar well-diffusion method; format: functional, Salmonella enterica subsp. enterica serovar Typhi
Procedure, shortened: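 Agar well-diffusion assay with compounds at 1 mg mL-1 in DMSO. Imipenem served as the reference disc. The read-out is the inhibition zone diameter in mm, graded as 3-6 non-significant, 7-9 low, 10-12 good and >12 significant.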

Staphylococcus aureus = assay: Antibacterial activity against Staphylococcus aureus ATCC 25923 […] by agar well-diffusion method; format: functional
Procedure, shortened: (§1)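 Test compounds dissolved in DMSO at 1 mg mL-1 and applied in agar wells; imipenem reference at 10 mg/disc. Inhibition zone diameter was read and graded as 3-6 mm non-significant, 7-9 mm low, 10-12 mm good, and >12 mm significant.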

Pseudomonas aeruginosa = assay: Antibacterial activity against Pseudomonas aeruginosa ATCC 10145 […] by agar well-diffusion method; format: functional; procedure, shortened: as §1
Escherichia coli = assay: Antibacterial activity against Escherichia coli ATCC 11229 […] by agar well-diffusion method; format: functional; procedure, shortened: as §1
Shigella flexneri = assay: Antibacterial activity against Shigella flexneri ATCC 10782 […] by agar well-diffusion method; format: functional; procedure, shortened: as §1
Bacillus subtilis = assay: Antibacterial activity against Bacillus subtilis ATCC 11774 […] by agar well-diffusion method; format: functional; procedure, shortened: as §1

## O=CN/N=C/c1ccccc1O
Aspergillus flavus
  inhibition at 200 µg/mL: 40%
Nakaseomyces glabratus
  inhibition at 200 µg/mL: 0%
Leishmania major
  IC50: 24 µg/mL (≈ 146 µM)
Trichophyton longifusum
  inhibition at 200 µg/mL: 0%
Fusarium solani
  inhibition at 200 µg/mL: 0%
Candida albicans
  inhibition at 200 µg/mL: 0%
Microsporum canis
  inhibition at 200 µg/mL: 0%

## COc1cc([C@@H]2c3cc4c(cc3[C@@H](O[C@@H]3O[C@@H]5CO[C@@H](C)O[C@H]5[C@H](O)[C@H]3O)[C@H]3COC(=O)[C@H]23)OCO4)cc(OC)c1O [ETOPOSIDE]
[1]
  LC50: 7.46 µg/mL (≈ 12.7 µM)

## C[C@@H](O)[C@H]1C(=O)N2C(C(=O)O)=C(SCCNC=N)C[C@H]12 [IMIPENEM ANHYDROUS]
Salmonella enterica
  diameter of the inhibition zone (DIZ): 30 mm
Staphylococcus aureus
  diameter of the inhibition zone (DIZ): 26 mm
Pseudomonas aeruginosa
  diameter of the inhibition zone (DIZ): 32 mm
Escherichia coli
  diameter of the inhibition zone (DIZ): 30 mm
Shigella flexneri
  diameter of the inhibition zone (DIZ): 36 mm
Bacillus subtilis
  diameter of the inhibition zone (DIZ): 37 mm

Source: ChEMBL document CHEMBL1177863, “Diorganotin(IV) derivatives of ONO tridentate Schiff base: synthesis, crystal structure, in vitro antimicrobial, anti-leishmanial and DNA binding studies” (Eur J Med Chem, 2010)
